In PubChem BioAssay:
Calls of active or inactive are those of the source.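 The calls were made as follows, unless noted: active = inhibition of the reporter signal at or above 50%; inactive = inhibition below 50%.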

How the values were obtained:
[1] = inhibitors of TNFa-induced NFkB p65 translocation, primary screen, imaging, HUVEC, MLSMR starter and 10KST1 sets (AID 438;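 active = inhibition above 20% together with a positive visual image hit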;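 also: compound added about 3h40 before a 20 min TNFalpha stimulation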;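 as to inhibition: signal is the nuclear over cytoplasmic p65 intensity ratio per well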); conditions: HUVEC TNFa-induced p65 nuclear translocation; cell count: measured here: nuclei count (cytotoxicity indicator), at 2.08 µM; inhibition: at 2 µM, stronger effect = higher value, 0% TNFa-plus-vehicle, 100% no-TNFa wells
[2] = inhibitors of mutant huntingtin aggregation, primary screen, imaging, exon1htt(103Q)mCFP cells, high-content imaging (AID 483;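 active = visual image review flags a hit and inhibition of aggregation exceeds 20%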;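 also: compound exposure lasted 3 days before fixation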;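 as to nuclei count: percent of the per-plate median nuclei count of sample wells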); conditions: exon1htt(103Q)mCFP cell line, aggregate imaging, at 2 µM; inhibition of aggregation: stronger effect = higher value; nuclei count: measured here: cell count, toxicity
[3] = inhibitors of E-selectin induction by TNFa, primary screen, imaging, HUVEC, immunofluorescence, MLSMR starter and 10KST1 sets (AID 487;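 active = visually confirmed hit in the image check and inhibition above 20%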;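 as to inhibition: signal is fraction of cell area covered by stained E-selectin grains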;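 as to nuclei count: 100% = median nuclei count of all wells on the same plate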); conditions: HUVEC TNFalpha-induced E-selectin immunofluorescence imaging, at 2 µM; inhibition: stronger effect = higher value; nuclei count: measured here: cell number, toxicity
[4] = target: Voltage-gated potassium channel subunit beta-2 (Rattus norvegicus) (UniProt P62483); test: KvBeta enzyme negative modulators, primary screen, biochemical, NADPH fluorescence (AID 622;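 active = fluorescence slope higher than the sample average by over 3 SD, cut at about -0.22 in these data, passing the limit was not always enough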;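 also: slope of raw intensity against log time taken from 70 to 1610 s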); conditions: recombinant KvBeta, 4-cyanobenzaldehyde reduction, at 10 µM, stronger effect = higher value
Chain of Voltage-gated potassium channel subunit beta-2 (Rattus norvegicus) (P62483 whole entry, looked up): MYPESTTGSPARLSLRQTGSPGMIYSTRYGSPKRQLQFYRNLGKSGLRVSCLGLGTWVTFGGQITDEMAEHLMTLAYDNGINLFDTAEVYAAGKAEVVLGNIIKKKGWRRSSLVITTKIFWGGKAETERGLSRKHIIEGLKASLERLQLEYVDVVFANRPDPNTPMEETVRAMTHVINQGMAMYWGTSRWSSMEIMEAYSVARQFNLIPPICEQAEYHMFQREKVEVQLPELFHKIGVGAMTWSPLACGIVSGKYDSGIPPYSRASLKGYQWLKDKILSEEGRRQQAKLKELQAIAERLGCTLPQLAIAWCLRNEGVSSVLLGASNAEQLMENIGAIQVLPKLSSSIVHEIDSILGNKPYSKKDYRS

[5] = target: Voltage-gated potassium channel subunit beta-2 (Rattus norvegicus) (UniProt P62483); test: KvBeta positive modulators, primary screen, biochemical, NADPH fluorescence (AID 623;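 active = NADPH fluorescence slope more negative than the mean of all samples by about 3 SD, 99.7% confidence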;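 also: fluorescence intensity change per second fitted from 20 to 320 s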); conditions: Recombinant KvBeta, NADPH fluorescence decrease slope, 10 min; at 10 µM; stronger effect = lower value
[6] = target: Muscarinic acetylcholine receptor M4 (Homo sapiens) (UniProt P08173); test: compounds altering M4/GIRK thallium flux, either direction, primary screen, M4 allosteric agonist project, cell-based, HEK293 M4/GIRK, BTC-AM (AID 625;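 active = fluorescence slope after compound addition differing from the mean of all tested samples at 99.7% confidence, mostly higher but some lower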;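 also: thallium influx through GIRK channels coupled to M4 in HEK293 cells with BTC-AM dye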); conditions: at 10 µM, actives lie on both sides
Chain of Muscarinic acetylcholine receptor M4 (Homo sapiens) (P08173 whole entry, looked up): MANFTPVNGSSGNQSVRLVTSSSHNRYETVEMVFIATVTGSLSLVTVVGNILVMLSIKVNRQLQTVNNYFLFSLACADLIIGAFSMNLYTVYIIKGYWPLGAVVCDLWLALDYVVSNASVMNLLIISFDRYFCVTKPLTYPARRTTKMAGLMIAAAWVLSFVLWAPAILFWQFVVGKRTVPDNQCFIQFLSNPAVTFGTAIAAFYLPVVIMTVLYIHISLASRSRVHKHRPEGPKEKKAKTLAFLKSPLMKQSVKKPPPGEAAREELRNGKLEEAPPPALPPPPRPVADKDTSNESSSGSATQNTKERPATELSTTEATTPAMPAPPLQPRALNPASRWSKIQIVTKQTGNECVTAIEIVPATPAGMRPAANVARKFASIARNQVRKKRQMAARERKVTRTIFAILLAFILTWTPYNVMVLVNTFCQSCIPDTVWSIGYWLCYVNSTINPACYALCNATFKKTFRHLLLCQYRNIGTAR
How it was run: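 Material – HEK293 cells with M4 receptor and GIRK channels · Buffer or medium – pH 7.3 thallium assay buffer · Doses – one dose, 10 µM final · Timing – cells overnight at 37 °C, BTC-AM loading 1 h, reads 2 min total · Measured by – kinetic fluorescence with BTC-AM dye · Controls – carbachol and DMSO controls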

[7] = inhibitors of Sendai virus-induced IRF3 signaling, primary screen, TLR/RLR signaling modifier project, cell-based, Sendai virus stimulus, luciferase, 10K MLSCN set (AID 602276;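 active = inhibition at or above 50% at 10 µM; inactive = inhibition below 50%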;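 also: firefly luciferase from ISG56 promoter only with Renilla not read in this screen; 0% = Sendai virus plus DMSO and 100% = medium plus DMSO without virus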); conditions: HEK293 RL24 IRF3 luciferase reporter, at 10 µM, stronger effect = higher value
[8] = inhibitors of poly I:C-induced TLR3 signaling, primary screen, cell-based, poly I:C stimulus, luciferase, 10K MLSCN set (AID 602277); conditions: HEK293-TLR3 RL24 IRF3 luciferase reporter, at 10 µM, stronger effect = higher value

SMILES	cell count [1]	inhibition [1]	inhibition of aggregation [2]	nuclei count [2]	inhibition [3]	nuclei count [3]	fluorescence slope [4]	NADPH fluorescence slope [5]	fluorescence slope [6]	inhibition [7]	inhibition [8]
Nc1c(C(=O)NCCc2ccccc2)nnn1Cc1ccccc1	564	4.8% (inactive)	24.6% (inactive)	69.8%	-6.5% (inactive)	98.3%	-0.571 (inactive)	-4.3e-05 (inactive)	0.00544 (inactive)	-11.8% (inactive)	-13.7% (inactive)
COc1ccc(C(=O)Nc2ccc(S(=O)(=O)Nc3nccnc3OC)cc2)cc1OC	459	8.1% (inactive)	4.1% (inactive)	101%	-126% (inactive)	123%	-0.601 (inactive)	6.9e-06 (inactive)	0.0057 (inactive)	21.5% (inactive)	34.3% (inactive)
O=C(O)C1CC(=O)N(Cc2ccccc2)C1 (stereo not drawn)	398	-1.8% (inactive)	-0.4% (inactive)	110%	-43.7% (inactive)	127%	-0.526 (inactive)	-0.00016 (inactive)	0.00382 (inactive)	16.7% (inactive)	17% (inactive)
COc1ccccc1OCc1ccc(C(=O)NC(C)(C)C)o1	735	-5.5% (inactive)	0.6% (inactive)	62.4%	-20.5% (inactive)	112%	-0.601 (inactive)	5.2e-05 (inactive)	0.00541 (inactive)	-16.1% (inactive)	-22.5% (inactive)
COc1ccc(N2CCN(C(c3cccs3)C(C)NC(=O)c3ccco3)CC2)cc1 (stereo not drawn)	467	5.5% (inactive)	-7.1% (inactive)	83.9%	11.8% (inactive)	101%	-0.368 (inactive)	-7.2e-05 (inactive)	0.00502 (inactive)	8.09% (inactive)	22.4% (inactive)
CCCSc1nc2c(c(=O)[nH]c(=O)n2C)n1CCc1ccccc1	413	11.9% (inactive)	0.6% (inactive)	107%	-76.3% (inactive)	110%	-0.507 (inactive)	-3.4e-05 (inactive)	0.00465 (inactive)	17.9% (inactive)	4.39% (inactive)
COc1ccc(-c2cc(C(=O)N3CCN(Cc4ccccc4)CC3)no2)cc1OC	463	-23% (inactive)	-5.8% (inactive)	106%	-36% (inactive)	112%	-0.318 (inactive)	-6.6e-05 (inactive)	0.00627 (inactive)	8.32% (inactive)	12.9% (inactive)
COc1cc(C)nc(OCCNC(=O)COc2ccc(Cl)cc2C)n1	705	23.3% (active)	-16% (inactive)	109%	-53.9% (inactive)	123%	-0.499 (inactive)	0.00012 (inactive)	0.00677 (inactive)	-3.41% (inactive)	-6.37% (inactive)
COC(=O)c1cc(-c2c(C)nn(-c3ccccc3)c2C)n[nH]1	391	1.1% (inactive)	-8.1% (inactive)	111%	8.5% (inactive)	95.5%	-0.447 (inactive)	2.5e-05 (inactive)	0.00494 (inactive)	-13.2% (inactive)	-66.7% (inactive)
CCCCn1c(CN2CCN(c3cccc(Cl)c3)CC2)nc2c1c(=O)n(C)c(=O)n2C	581	3.4% (inactive)	10.6% (inactive)	100%	-3.3% (inactive)	103%	-0.597 (inactive)	-6.6e-05 (inactive)	0.00321 (inactive)	14.4% (inactive)	-1.69% (inactive)
CS(=O)(=O)N1CCN(C(=O)c2ccc(-c3ccccc3)cc2)CC1	481	4% (inactive)	-11% (inactive)	108%	-287% (inactive)	128%	-0.541 (inactive)	-5.8e-05 (inactive)	0.00648 (inactive)	18.4% (inactive)	22.5% (inactive)
CCC(=O)N1CCNC(=O)C1CC(=O)Nc1ccc(C)c(Cl)c1 (stereo not drawn)	258	3.7% (inactive)	-13.9% (inactive)	102%	-40.7% (inactive)	88.8%	-0.56 (inactive)	1.7e-05 (inactive)	0.00516 (inactive)	-5.01% (inactive)	-2.47% (inactive)
Cn1c(-c2ccccc2)c(CCO)c2ccccc21	578	13.7% (inactive)	-2.6% (inactive)	88.3%	-60.6% (inactive)	152%	-0.559 (inactive)	-3.6e-05 (inactive)	0.00569 (inactive)	6.84% (inactive)	6.66% (inactive)
c1ccc(-c2nn3nnnc3c3ccccc23)cc1	194	-3% (inactive)	6.8% (inactive)	91.1%	-2.7% (inactive)	85.1%	-0.573 (inactive)	-2.5e-05 (inactive)	0.00565 (inactive)	8.1% (inactive)	20.5% (inactive)
CCC(C)OC(=O)C1=C(C)NC2=C(C(=O)C(C(=O)OC)C(C)C2)C1c1ccc(N(C)C)cc1 (stereo not drawn)	280	-2.4% (inactive)	12.6% (inactive)	104%	-8.6% (inactive)	115%	-0.579 (inactive)	2.1e-05 (inactive)	0.00551 (inactive)	14.7% (inactive)	25.6% (inactive)
CCCN1CCN(CCCNC(=O)Cn2nc(-c3ccc(Cl)cc3)ccc2=O)CC1	514	13.6% (inactive)	0.1% (inactive)	106%	-205% (inactive)	131%	-0.552 (inactive)	-8.1e-05 (inactive)	0.00614 (inactive)	9.94% (inactive)	11.9% (inactive)
O=C(COC(=O)C1=COCCO1)Nc1ccccc1Oc1ccccc1	672	9.6% (inactive)	31% (inactive)	90.2%	-33.5% (inactive)	103%	-0.541 (inactive)	-2.5e-05 (inactive)	0.00561 (inactive)	1.11% (inactive)	8.4% (inactive)
CCOc1ccccc1N1CCN(S(=O)(=O)c2cccc3nsnc23)CC1	453	3.9% (inactive)	-10.4% (inactive)	94%	-6.6% (inactive)	106%	-0.472 (inactive)	2.9e-06 (inactive)	0.00356 (inactive)	22.8% (inactive)	18.5% (inactive)
CSc1ccccc1NC(=O)CN(Cc1ccccc1)S(C)(=O)=O	768	-15.1% (inactive)	-4.2% (inactive)	115%	-78.6% (inactive)	103%	-0.564 (inactive)	-3.2e-05 (inactive)	0.00609 (inactive)	21.8% (inactive)	19.7% (inactive)
Cc1nc2ccc(NC(=O)N3CCC(c4ccccc4)C3)cc2nc1C (stereo not drawn)	551	4.3% (inactive)	9.2% (inactive)	106%	20.7% (inactive)	68.5%	-0.0383 (inactive)	9.4e-06 (inactive)	0.00546 (inactive)	-0.553% (inactive)	-40.6% (inactive)
CCCc1cc(=O)n2[nH]c(-c3ccc(Br)cc3)cc2n1	320	1.7% (inactive)	-4.6% (inactive)	98.8%	-27.5% (inactive)	119%	-0.473 (inactive)	-2.2e-05 (inactive)	0.00575 (inactive)	-22.4% (inactive)	-15.4% (inactive)
[O-][n+]1c2c(nn1-c1ccccc1Cl)-c1nonc1CC2	593	-26.9% (inactive)	-16.7% (inactive)	112%	-1.8% (inactive)	95%	-0.351 (inactive)	-7.7e-05 (inactive)	0.00719 (inactive)	12% (inactive)	5.67% (inactive)
CC(=O)Nc1ccc(S(=O)(=O)N2CCN(C(C)CCc3ccccc3)CC2)cc1 (stereo not drawn)	440	0% (inactive)	2.6% (inactive)	69.7%	1.2% (inactive)	96.1%	-0.538 (inactive)	-6.4e-05 (inactive)	0.00422 (inactive)	7.51% (inactive)	20.1% (inactive)
O=C(Cn1nnc(-c2cccs2)n1)OC1CCCCC1	298	-4.7% (inactive)	-0.1% (inactive)	98.6%	-108% (inactive)	108%	-0.547 (inactive)	-9.5e-06 (inactive)	0.00395 (inactive)	11.6% (inactive)	5.67% (inactive)
CCOC(=O)c1ccc(NC2OC(=O)c3ccccc32)cc1 (stereo not drawn)	605	-54.1% (inactive)	6.4% (inactive)	106%	-85.2% (inactive)	118%	-0.216 (inactive)	-2.5e-05 (inactive)	0.00703 (inactive)	11.8% (inactive)	-21.4% (inactive)
CCOC(=O)N1CCC(NC(=O)c2ccc3c(c2)N(C)CCS3)CC1	368	-0.7% (inactive)	17.8% (inactive)	113%	-131% (inactive)	126%	-0.0303 (active)	1.7e-06 (inactive)	0.00744 (inactive)	13% (inactive)	21.9% (inactive)
Cc1c(C(=O)O)sc2nc3n(c(=O)c12)CCC(C)CC3 (stereo not drawn)	621	-10.5% (inactive)	-7.7% (inactive)	113%	-29.1% (inactive)	110%	-0.442 (inactive)	6.7e-05 (inactive)	0.00587 (inactive)	6.81% (inactive)	11.1% (inactive)
Cc1ccc(S(=O)(=O)NCCC(=O)OCn2nnc3ccccc3c2=O)cc1	603	-0.8% (inactive)	5% (inactive)	102%	-272% (inactive)	119%	-0.454 (inactive)	-4.9e-05 (inactive)	0.00588 (inactive)	15.2% (inactive)	28% (inactive)
